Results: ChEMBL document CHEMBL1127345, “Synthesis, binding properties, and 18F labeling of fluorocarazolol, a high-affinity beta-adrenergic receptor antagonist” (J Med Chem, 1994)

Experiments:
Mus musculus [1] = assay: The in vivo tissue distribution of mouse bone with Propranolol administration after 20 min, value was fractional dose per fractional body weight of the organ; format: ADME, organism-based, Bone element
How it was run: (§1)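 Male CF-1 mice (25–30 g) anaesthetised with 2 mg sodium pentobarbital ip; blocked group given 0.1 mL of […] propranolol iv via tail vein (200 μg, 6.6 mg/kg), tracer 30 min later. 0.1 mL of 1–2 mCi/mL [18F]-labelled enantiomer iv via tail vein; killed by cervical dislocation, organs weighed and counted against weighed standards. %ID/g × body weight/100 gives unitless uptake; five mice per point (heart, blood, lung, kidney, liver, bone); mean ± SD.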

Mus musculus [2] = assay: The in vivo tissue distribution of mouse bone with Propranolol administration after 90 min, value was fractional dose per fractional body weight of the organ; format: ADME, organism-based, Bone element; details: 1.5 h
How it was run: (§2)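 Male CF-1 mice (25–30 g), anesthetised with 2 mg sodium pentobarbital ip 30 min before tracer. Where blocked, propranolol iv via tail vein (0.1 mL of […]; […]) about 30 min before tracer. Tracer given by tail vein, 0.1 mL at 1–2 mCi/mL. Mice killed by cervical dislocation at set times, organs weighed and counted. %ID/g × body weight/100 gives unitless uptake. Heart, brain, blood, lung, kidney, liver and bone n=5; average ± SD.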

Mus musculus [3] = assay: The in vivo tissue distribution of mouse bone with Propranolol preadministration in 60 min, value was fractional dose per fractional body weight of the organ; format: ADME, organism-based, Bone element; details: 1 h; how it was run: as §2
Mus musculus [4] = assay: The in vivo tissue distribution of mouse kidney with Propranolol administration after 10 min, value was fractional dose per fractional body weight of the organ; format: ADME, organism-based
How it was run: (§3)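 Male CF-1 mice (25–30 g), given 2 mg sodium pentobarbital ip 30 min before tracer. Blocked groups received propranolol iv by tail vein, 0.1 mL of 1 mg/mL. About 30 min later, 0.1 mL of [18F]tracer (1–2 mCi/mL) was injected by tail vein. Mice were killed by cervical dislocation at set times, and organs were weighed and counted. Uptake is %ID/g × body weight/100, average ± SD; n=5 for heart, brain, blood, lung, kidney, liver and bone.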

Mus musculus [5] = assay: The in vivo tissue distribution of mouse kidney with Propranolol administration after 90 min, value was fractional dose per fractional body weight of the organ; format: ADME, organism-based; details: 1.5 h; how it was run: as §2
Mus musculus [6] = assay: The in vivo tissue distribution of mouse heart with Propranolol administration after 20 min, value was fractional dose per fractional body weight of the organ; format: ADME, organism-based; how it was run: as §2
Mus musculus [7] = assay: The in vivo tissue distribution of mouse heart with Propranolol administration after 40 min, value was fractional dose per fractional body weight of the organ; format: ADME, organism-based; how it was run: as §2
Mus musculus [8] = assay: The in vivo tissue distribution of mouse blood with Propranolol administration after 120 min, value was fractional dose per fractional body weight of the organ; format: ADME, organism-based; details: 2 h; how it was run: as §3
Mus musculus [9] = assay: The in vivo tissue distribution of mouse blood with Propranolol administration after 40 min, value was fractional dose per fractional body weight of the organ; format: ADME, organism-based; how it was run: as §2
Mus musculus [10] = assay: The in vivo tissue distribution of mouse blood with Propranolol administration after 60 min, value was fractional dose per fractional body weight of the organ; format: ADME, organism-based; details: 1 h; how it was run: as §2
Mus musculus [11] = assay: The in vivo tissue distribution of mouse blood with Propranolol preadministration in 10 min, value was fractional dose per fractional body weight of the organ; format: ADME, organism-based
How it was run: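 Male CF-1 mice, 25–30 g, anesthetized with 2 mg sodium pentobarbital ip. Propranolol pretreatment was 0.1 mL of 1 mg/mL iv by tail vein. About 30 min later, 0.1 mL of 1–2 mCi/mL [18F]tracer was given by tail vein. Mice were killed by cervical dislocation at set times. Organs were weighed and counted against weighed dose standards. %ID/g × body weight/100 gave fractional dose per fractional body weight. Blood and heart n=5.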

Mus musculus [12] = assay: The in vivo tissue distribution of mouse bone with Propranolol administration after 10 min, value was fractional dose per fractional body weight of the organ; format: ADME, organism-based, Bone element; how it was run: as §2
Mus musculus [13] = assay: The in vivo tissue distribution of mouse bone with Propranolol administration after 120 min, value was fractional dose per fractional body weight of the organ; format: ADME, organism-based, Bone element; details: 2 h; how it was run: as §3
Mus musculus [14] = assay: The in vivo tissue distribution of mouse heart with Propranolol administration after 180 min, value was fractional dose per fractional body weight of the organ; format: ADME, organism-based; details: 3 h; how it was run: as §3
Mus musculus [15] = assay: The in vivo tissue distribution of mouse liver with Propranolol preadministration in 120 min, value was fractional dose per fractional body weight of the organ; format: ADME, organism-based; details: 2 h; how it was run: as §2
Mus musculus [16] = assay: The in vivo tissue distribution of mouse lung with Propranolol administration after 10 min, value was fractional dose per fractional body weight of the organ; format: ADME, organism-based; how it was run: as §3
Mus musculus [17] = assay: The in vivo tissue distribution of mouse lung with Propranolol administration after 120 min, value was fractional dose per fractional body weight of the organ; format: ADME, organism-based; details: 2 h; how it was run: as §1
Mus musculus [18] = assay: The in vivo tissue distribution of mouse lung with Propranolol administration after 60 min, value was fractional dose per fractional body weight of the organ; format: ADME, organism-based; details: 1 h; how it was run: as §2
Mus musculus [19] = assay: The in vivo tissue distribution of mouse liver with Propranolol administration after 180 min, value was fractional dose per fractional body weight of the organ; format: ADME, organism-based; details: 3 h; how it was run: as §1
Mus musculus [20] = assay: The in vivo tissue distribution of mouse liver with Propranolol administration after 10 min, value was fractional dose per fractional body weight of the organ; format: ADME, organism-based; how it was run: as §3
Mus musculus [21] = assay: The in vivo tissue distribution of mouse lung without Propranolol preadministration in 10 min, value was fractional dose per fractional body weight of the organ
Mus musculus [22] = assay: The in vivo tissue distribution of mouse bone without Propranolol preadministration in 120 min, value was fractional dose per fractional body weight of the organ; details: 2 h
Mus musculus [23] = assay: The in vivo tissue distribution of mouse bone without Propranolol preadministration in 180 min, value was fractional dose per fractional body weight of the organ; details: 3 h
Mus musculus [24] = assay: The in vivo tissue distribution of mouse brain without Propranolol preadministration in 10 min, value was fractional dose per fractional body weight of the organ
Mus musculus [25] = assay: The in vivo tissue distribution of mouse liver without Propranolol preadministration in 10 min, value was fractional dose per fractional body weight of the organ
Mus musculus [26] = assay: The in vivo tissue distribution of mouse liver without Propranolol preadministration in 90 min, value was fractional dose per fractional body weight of the organ; details: 1.5 h
Mus musculus [27] = assay: The in vivo tissue distribution of mouse heart without Propranolol preadministration in 60 min, value was fractional dose per fractional body weight of the organ; details: 1 h
Mus musculus [28] = assay: The in vivo tissue distribution of mouse brain without Propranolol preadministration in 120 min, value was fractional dose per fractional body weight of the organ; details: 2 h
Mus musculus [29] = assay: The in vivo tissue distribution of mouse kidney without Propranolol preadministration in 40 min, value was fractional dose per fractional body weight of the organ
Mus musculus [30] = assay: The in vivo tissue distribution of mouse kidney without Propranolol preadministration in 90 min, value was fractional dose per fractional body weight of the organ; details: 1.5 h
Mus musculus [31] = assay: The in vivo tissue distribution of mouse kidney without Propranolol preadministration in 120 min, value was fractional dose per fractional body weight of the organ; details: 2 h

Work on CC(C[18F])NC[C@H](O)COc1cccc2[nH]c3ccccc3c12 (some centres not stated) yielded a Dose/organ (Mus musculus [1]) of 0.86, a Dose/organ (Mus musculus [2]) of 0.72 and a Dose/organ (Mus musculus [3]) of 0.72. It also gave a Dose/organ (Mus musculus [4]) of 4.18, a Dose/organ (Mus musculus [5]) of 0.92 and a Dose/organ (Mus musculus [6]) of 0.63. The Dose/organ (Mus musculus [7]) was 0.51, the Dose/organ (Mus musculus [8]) was 0.13 and the Dose/organ (Mus musculus [9]) was 0.35. For the same molecule, the Dose/organ (Mus musculus [10]) was 0.25, the Dose/organ (Mus musculus [11]) was 0.56 and the Dose/organ (Mus musculus [12]) was 0.72. It also gave a Dose/organ (Mus musculus [13]) of 1.42, a Dose/organ (Mus musculus [14]) of 0.15 and a Dose/organ (Mus musculus [15]) of 0.96. For the same molecule, the Dose/organ (Mus musculus [16]) was 5, the Dose/organ (Mus musculus [17]) was 0.52 and the Dose/organ (Mus musculus [18]) was 1.1. For the same molecule, the Dose/organ (Mus musculus [19]) was 0.59, the Dose/organ (Mus musculus [20]) was 2.89 and the Dose/organ (Mus musculus [21]) was 6.4. It also gave a Dose/organ (Mus musculus [22]) of 1.08, a Dose/organ (Mus musculus [23]) of 1.9 and a Dose/organ (Mus musculus [24]) of 1.18. It also gave a Dose/organ (Mus musculus [25]) of 3.55, a Dose/organ (Mus musculus [26]) of 1.09 and a Dose/organ (Mus musculus [27]) of 0.61. For the same molecule, the Dose/organ (Mus musculus [28]) was 0.64, the Dose/organ (Mus musculus [29]) was 2.01 and the Dose/organ (Mus musculus [30]) was 1.33. It also gave a Dose/organ (Mus musculus [31]) of 0.83.
CC(C[18F])NC[C@@H](O)COc1cccc2[nH]c3ccccc3c12 (some centres not stated) was tested, and the Dose/organ (Mus musculus [1]) was 0.77, the Dose/organ (Mus musculus [2]) was 1.57 and the Dose/organ (Mus musculus [3]) was 1.08. The Dose/organ (Mus musculus [4]) was 5.1, the Dose/organ (Mus musculus [5]) was 1.57 and the Dose/organ (Mus musculus [6]) was 0.85. For the same molecule, the Dose/organ (Mus musculus [7]) was 0.73, the Dose/organ (Mus musculus [8]) was 0.3 and the Dose/organ (Mus musculus [9]) was 0.57. It also gave a Dose/organ (Mus musculus [10]) of 0.63, a Dose/organ (Mus musculus [11]) of 0.57 and a Dose/organ (Mus musculus [12]) of 0.67. It also gave a Dose/organ (Mus musculus [13]) of 1.98, a Dose/organ (Mus musculus [14]) of 0.1 and a Dose/organ (Mus musculus [15]) of 0.94. For the same molecule, the Dose/organ (Mus musculus [16]) was 5.23, the Dose/organ (Mus musculus [17]) was 0.45 and the Dose/organ (Mus musculus [18]) was 1.23. It also gave a Dose/organ (Mus musculus [19]) of 0.5, a Dose/organ (Mus musculus [20]) of 3.14 and a Dose/organ (Mus musculus [21]) of 8.13. It also gave a Dose/organ (Mus musculus [22]) of 0.78, a Dose/organ (Mus musculus [23]) of 1.25 and a Dose/organ (Mus musculus [24]) of 0.82. It also gave a Dose/organ (Mus musculus [25]) of 3.08, a Dose/organ (Mus musculus [26]) of 1.25 and a Dose/organ (Mus musculus [27]) of 0.56. For the same molecule, the Dose/organ (Mus musculus [28]) was 0.2, the Dose/organ (Mus musculus [29]) was 3.3 and the Dose/organ (Mus musculus [30]) was 1.5. The Dose/organ (Mus musculus [31]) was 1.
